The source of these data is ChEMBL document CHEMBL1240389, “In vitro and in vivo activities of the novel anticytomegalovirus compound AIC246” (Antimicrob Agents Chemother, 2010).

In experiment [1] the test system is Human betaherpesvirus 5. Kind of experiment: Antiviral activity against human cytomegalovirus RV-HG infected in NHDF after 7 days by GFP-based fluorescent reduction assay. The class given is functional, organism-based. To be noted: Human betaherpesvirus 5, RV-HG, 168 h. In outline:
(§1)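 Incubated 7 days at 37°C, medium swapped for PBS, GFP units read by CCD-camera fluorescence imager. EC50/EC90 from % GFPU reduction versus untreated infected wells by nonlinear regression; at least triplicate experiments.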

In experiment [2] the test system is Human betaherpesvirus 5. Kind of experiment: Antiviral activity against human cytomegalovirus AD169 infected in NHDF after 7 days by GFP-based fluorescent reduction assay. The format is functional, organism-based. Conditions: Human betaherpesvirus 5, AD169, NHDF, 168 h. In short, it runs like this:
as §1

The subject of experiment [3] is Human betaherpesvirus 5. Kind of experiment: Antiviral activity against human cytomegalovirus AD169 infected in NHDF assessed as inhibition of virus-induced cytopathic effect after 6 to 7 days by giemsa staining. The format is functional, organism-based. To be noted: Human betaherpesvirus 5, AD169, NHDF. In short, it runs like this:
(§2)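 NHDF cells (1 × 10⁴/well) mixed with cell-free virus (MOI 0.03) or with infected-cell suspension (MOI 0.001 to 0.002). Compound was added from DMSO stocks in 2-fold serial dilutions, final 250 to 0.00005 μM, in duplicates. Plates were incubated 6 to 7 days at 37°C or until 100% CPE in virus control, then fixed and stained with Giemsa/formalin and scored microscopically. EC₅₀ is 50% CPE inhibition versus untreated infected control.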

For experiment [4], the system named is Human betaherpesvirus 5. Kind of experiment: Antiviral activity against human cytomegalovirus Davis infected in NHDF assessed as inhibition of virus-induced cytopathic effect after 6 to 7 days by giemsa staining. The class given is functional, organism-based. To be noted: Human betaherpesvirus 5, Davis. In short, it runs like this: as §2
For orientation: Damage to the host cells serves as the signal in cytopathic effect assays.

In experiment [5] the test system is Human betaherpesvirus 5. Kind of experiment: Antiviral activity against 0.03 MOI human cytomegalovirus AD169 infected in NHDF after 7 days by GFP-based fluorescent reduction assay. The class given is functional, organism-based. To be noted: Human betaherpesvirus 5, AD169, NHDF, 168 h. In short, it runs like this:
(§3)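 NHDF cells (1.5 × 10⁴/well) infected with GFP-expressing HCMV AD169 at the stated MOI (range 0.003 to 1 tested). After adsorption the inoculum was replaced, and compound was added in 3-fold serial dilutions, each at least in duplicate. Cells were incubated 7 days at 37°C, then GFP units were read by CCD camera in PBS. EC₅₀ was taken as the % GFPU reduction versus no-drug control. At least triplicate experiments.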

For experiment [6], the system named is Human betaherpesvirus 5. Kind of experiment: Antiviral activity against 0.3 MOI human cytomegalovirus AD169 infected in NHDF after 7 days by GFP-based fluorescent reduction assay. To be noted: Human betaherpesvirus 5, AD169, NHDF, 168 h. The class given is functional, organism-based. In outline:
as §3

Experiment [7] relates to Human herpesvirus 5 strain AD169. Kind of experiment: Antiviral activity against ganciclovir-resistant human cytomegalovirus AD169 UL97 M460I infected in NHDF assessed as inhibition of virus-induced cytopathic effect after 6 to 7 days by giemsa staining. Conditions: Human betaherpesvirus 5, UL97 M460I. The class given is functional, organism-based. In short, it runs like this: as §2

In experiment [8] the test system is Human betaherpesvirus 5. Kind of experiment: Antiviral activity against human cytomegalovirus isolate Se infected in NHDF assessed as inhibition of virus-induced cytopathic effect after 6 to 7 days by giemsa staining. To be noted: Human betaherpesvirus 5, isolate Se. The class given is functional, organism-based. In outline: as §2
For experiment [9], the system named is Human betaherpesvirus 5. Kind of experiment: Antiviral activity against human cytomegalovirus isolate Ba infected in NHDF assessed as inhibition of virus-induced cytopathic effect after 6 to 7 days by giemsa staining. The format is functional, organism-based. To be noted: Human betaherpesvirus 5, isolate Ba. In short, it runs like this:
as §2

Experiment [10] relates to Human betaherpesvirus 5. Kind of experiment: Antiviral activity against human cytomegalovirus Davis xenograft mouse model assessed as reduction of viral load administered via oral gavage QD for 9 days measured post last dose. The class given is functional. To be noted: Human betaherpesvirus 5, Davis, 216 h. In short, it runs like this: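 NOD SCID mice (18 to 25 g) implanted subcutaneously (dorsoscapular) with Gelfoam sponges seeded with 1 × 10⁶ NHDF cells infected with strain Davis (MOI 0.03), bFGF-treated. From 4 h post-transplant, dosed orally by gavage once daily for 9 days in 2% DMSO/0.5% methylcellulose-PBS, 10 ml/kg. Implants then collagenase-digested; recovered cells titrated by plaque assay on NHDF (PFU/ml).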
(Xenograft models place foreign cells or tissue in a host animal.)

The test system of experiment [11] is Human betaherpesvirus 5. Kind of experiment: Antiviral activity against 0.01 MOI human cytomegalovirus AD169 infected in NHDF after 7 days by GFP-based fluorescent reduction assay. To be noted: Human betaherpesvirus 5, AD169, NHDF, 168 h.
Experiment [12] relates to Human betaherpesvirus 5. Kind of experiment: Antiviral activity against human cytomegalovirus AD169 infected in NHDF at 10 times EC50 treated postinfection and measured after 7 days by GFP-based fluorescent reduction assay.

Each structure is given as a SMILES string. Active and inactive are the calls of the source. The rule behind the calls is not given here.

As for `COc1cccc(N2CCN(C3=Nc4c(F)cccc4[C@H](CC(=O)O)N3c3cc(C(F)(F)F)ccc3OC)CC2)c1` [LETERMOVIR], the EC50 in the experiment with Human betaherpesvirus 5 [1] came to 4.9 nM; in the experiment with Human betaherpesvirus 5 [2], 3.8 nM; with Human betaherpesvirus 5 [3], 5 nM; in the experiment on Human betaherpesvirus 5 [4] it was 4 nM; in the experiment with Human betaherpesvirus 5 [5], 2.9 nM; with Human betaherpesvirus 5 [6], 3.6 nM. In addition, the EC50 in experiment [7] was 3.9 nM; in the experiment with Human betaherpesvirus 5 [8], 3.1 nM; in the experiment with Human betaherpesvirus 5 [9], 5.8 nM; with Human betaherpesvirus 5 [11], 1.5 nM. In addition, the EC90 in the experiment with Human betaherpesvirus 5 [1] stood at 7.1 nM; with Human betaherpesvirus 5 [2] it was 5.1 nM. In the experiment on Human betaherpesvirus 5 [10], the ED50 is 3 mg/kg/day. Further, the ED90 with Human betaherpesvirus 5 [10] turned out to be 8 mg/kg/day. Besides, the result in the experiment on Human betaherpesvirus 5 [12] was Active.

Broadly, the EC50 is the midpoint of the concentration-response curve. One may read the EC90 as the point of the concentration-response curve where the effect stands at 90%. A higher EC90 goes with weaker potency. For orientation: ED50 means the dose that gives a 50% effect, or the effect in half of the subjects.
